Tests used:
[1] = tested on: BT-549 cells; assay: Crystal violet staining, cells remaining / viability dose-response; format: cell-based, human
Outline: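 Cells were plated at 5,000/well in 5% charcoal-stripped DMEM for 48 h, then exposed to test compound or DMSO vehicle for 72 h at 37 °C, 5% CO2. They were fixed with glutaraldehyde for 20 min and stained for 20 min with 0.1% crystal violet in 90% methanol. After overnight drying, cells were lysed in 33% acetic acid and read at 620 nm. Signal was normalized to DMSO and plotted as dose-response.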

[2] = tested on: MDA-MB-231 cells; assay: Ki-67 immunofluorescence staining for proliferation; format: cell-based, human; details: MDA-MB-231, 1 μM, 72 hours
[3] = tested on: BT549 cells; assay: Transwell migration assay; format: cell-based, human; details: BT549, pretreated 1 μM 72 hours, 24 hours migration
Outline: (§1)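 Cells were pretreated 72 h with test compound (1 μM) or DMSO, and viable cells were then seeded into transwell chambers for 24 h. Non-migrated cells were removed. Migrated cells were fixed, crystal violet-stained, imaged by brightfield and counted. Counts were normalized to DMSO per cell line; triplicate experiments.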

[4] = tested on: TU-BcX-4IC cells; assay: Transwell migration assay; format: cell-based, human; details: pretreated 1 μM 72 hours, 24 hours migration
Outline: as §1

[5] = tested on: MDA-MB-231 cells; assay: qRT-PCR of epithelial and mesenchymal genes; format: cell-based, human; details: MDA-MB-231, 1 μM, 72 hours
Outline: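 MDA-MB-231 cells in 5% charcoal-stripped DMEM were pre-exposed for 72 h to test compound (1 μM) or DMSO. RNA was then isolated and gene expression measured by quantitative real-time PCR.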

[6] = tested on: BT-549 cells; assay: qRT-PCR of epithelial and mesenchymal genes; format: cell-based, human; details: BT-549, 1 μM, 72 hours
Outline: (§2)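 Cells were treated 72 h with test compound (1 μM) or DMSO. Total RNA was column-isolated and checked for quantity and quality by absorbance (260, 280 nm). Then 2 μg total RNA was reverse-transcribed and gene expression measured by qRT-PCR.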

[7] = tested on: TU-BcX-4IC cells; assay: qRT-PCR of epithelial and mesenchymal genes; format: cell-based, human; details: 1 μM, 72 hours
Outline: as §2

[8] = tested on: TU-BcX-49S cells; assay: qRT-PCR of epithelial and mesenchymal genes; format: cell-based, human
[9] = tested on: TU-BcX-4IC explants; assay: Western blot of treated PDX tumor explants; format: cell-based, human; details: 24 hours
[10] = tested on: TU-BcX-2K1 tumors; assay: qRT-PCR of ex vivo treated PDX tumor pieces; format: cell-based, human; details: TU-BcX-2K1 tumor pieces, 1 μM, 72 hours
[11] = tested on: TU-BcX-49S tumors; assay: qRT-PCR of ex vivo treated PDX tumor pieces; format: cell-based, human; details: TU-BcX-49S tumor pieces, 1 μM, 72 hours
[12] = tested on: TU-BcX-2O0 tumors; assay: qRT-PCR of ex vivo treated PDX tumor pieces; format: cell-based, human; details: TU-BcX-2O0 tumor pieces, 1 μM, 72 hours
[13] = tested on: TU-BcX-4IC tumors; assay: qRT-PCR of ex vivo treated PDX tumor pieces; format: cell-based, human; details: TU-BcX-4IC tumor pieces, 1 μM, 72 hours
[14] = tested on: HLA+CD44+CD24- cancer stem cells of TU-BcX-4IC-implanted mice; assay: Flow cytometry for circulating cancer stem cells in peripheral blood; format: in vivo, SCID/Beige mice; details: 25 mg/kg bid, vs DMSO vehicle
Outline: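 Female SCID/Beige mice (n=5/group) carried TU-BcX-4IC tumor implants (3 × 3 mm) in the mammary fat pads and received i.p. test compound or DMSO vehicle twice daily for 15 days. Intracardiac blood was stored in EDTA […], RBC-lysed ([…] NH4Cl, pH 7.2–7.4), Fc-blocked, and stained with anti-human CD24, EpCAM and CD44. At least 5000 events were analyzed; n=4 mice/group; mean ± SEM.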

[15] = tested on: TU-BcX-4IC M2 spheres; assay: Mammosphere formation and area quantification; format: cell-based, human; details: 7 days treatment
Outline: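 Cells were plated at 1,000/well in low-attachment plates in serum-free F12/DMEM with B-27 and left 24 h to form spheres. Spheres were then exposed to test compound or DMSO for one week, re-dosed every three days. Spheres were imaged at 40X or 100X, and length and width were measured to calculate area, which was compared with DMSO controls.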

[16] = tested on: MDA-MB-231 M2 spheres; assay: In vivo inoculation of pre-treated spheres, tumorigenesis and metastasis; design: species or system SCID/Beige mice; details: MDA-MB-231 M2 spheres pre-treated 1 μM 72 hours; all cell concentrations
Outline: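 M2 spheres were treated 72 h at 1 μM or with DMSO under low attachment, dissociated with TrypLE, and counted by Trypan Blue so that only viable cells were injected. Cells (1,000–200,000) went bilaterally into the mammary fat pads of SCID/Beige mice (N=5). Tumors were caliper-measured biweekly, then resected; mice were killed 20 days later. Lungs and livers were formalin-fixed, paraffin-embedded and H&E-stained, and metastases were quantified.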

[17] = target: LOK (Homo sapiens, UniProt O94804); assay: Kinase inhibition assay; format: biochemical; details: 1 μM
[18] = target: T1, NEK2 (Homo sapiens, UniProt P51955); assay: Kinase inhibition assay; format: biochemical; details: 1 μM
T1 sequence (P51955 1-445): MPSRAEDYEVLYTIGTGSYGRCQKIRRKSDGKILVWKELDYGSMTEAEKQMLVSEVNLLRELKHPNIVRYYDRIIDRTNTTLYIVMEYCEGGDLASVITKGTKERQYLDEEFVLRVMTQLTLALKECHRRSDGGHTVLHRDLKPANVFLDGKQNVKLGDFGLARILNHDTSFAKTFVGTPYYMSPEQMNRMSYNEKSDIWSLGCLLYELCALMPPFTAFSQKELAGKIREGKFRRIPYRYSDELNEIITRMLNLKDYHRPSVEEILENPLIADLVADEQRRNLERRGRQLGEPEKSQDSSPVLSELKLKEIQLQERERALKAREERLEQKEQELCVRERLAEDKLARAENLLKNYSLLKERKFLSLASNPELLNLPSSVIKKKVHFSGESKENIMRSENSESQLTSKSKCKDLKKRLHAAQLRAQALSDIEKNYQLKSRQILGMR

[19] = target: RET (Homo sapiens, UniProt P07949); assay: Kinase inhibition assay; format: biochemical; details: 1 μM
[20] = target: BRSK2 (Homo sapiens, UniProt Q8IWQ3); assay: Kinase inhibition assay; format: biochemical; details: 1 μM
Chain of BRSK2 (Q8IWQ3 whole entry): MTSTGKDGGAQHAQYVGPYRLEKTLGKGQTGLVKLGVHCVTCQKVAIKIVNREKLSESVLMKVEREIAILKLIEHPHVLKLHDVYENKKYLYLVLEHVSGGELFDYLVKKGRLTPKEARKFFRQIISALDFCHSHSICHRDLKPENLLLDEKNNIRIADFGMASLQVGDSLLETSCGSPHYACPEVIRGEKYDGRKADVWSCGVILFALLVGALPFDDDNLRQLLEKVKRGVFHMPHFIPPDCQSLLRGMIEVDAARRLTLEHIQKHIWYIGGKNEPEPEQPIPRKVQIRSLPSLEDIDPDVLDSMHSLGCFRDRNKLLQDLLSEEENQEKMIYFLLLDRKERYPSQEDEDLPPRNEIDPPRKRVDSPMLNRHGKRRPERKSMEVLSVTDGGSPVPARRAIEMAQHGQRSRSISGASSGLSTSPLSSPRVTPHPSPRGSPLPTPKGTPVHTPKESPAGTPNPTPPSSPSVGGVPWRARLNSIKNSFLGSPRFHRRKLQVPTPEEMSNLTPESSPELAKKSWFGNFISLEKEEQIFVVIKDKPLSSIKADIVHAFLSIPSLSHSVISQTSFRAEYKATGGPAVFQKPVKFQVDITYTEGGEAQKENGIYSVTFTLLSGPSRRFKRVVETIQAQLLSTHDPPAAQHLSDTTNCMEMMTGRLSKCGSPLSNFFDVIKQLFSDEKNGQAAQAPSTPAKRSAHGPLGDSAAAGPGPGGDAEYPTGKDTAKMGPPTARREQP

Chain of LOK (O94804 whole entry): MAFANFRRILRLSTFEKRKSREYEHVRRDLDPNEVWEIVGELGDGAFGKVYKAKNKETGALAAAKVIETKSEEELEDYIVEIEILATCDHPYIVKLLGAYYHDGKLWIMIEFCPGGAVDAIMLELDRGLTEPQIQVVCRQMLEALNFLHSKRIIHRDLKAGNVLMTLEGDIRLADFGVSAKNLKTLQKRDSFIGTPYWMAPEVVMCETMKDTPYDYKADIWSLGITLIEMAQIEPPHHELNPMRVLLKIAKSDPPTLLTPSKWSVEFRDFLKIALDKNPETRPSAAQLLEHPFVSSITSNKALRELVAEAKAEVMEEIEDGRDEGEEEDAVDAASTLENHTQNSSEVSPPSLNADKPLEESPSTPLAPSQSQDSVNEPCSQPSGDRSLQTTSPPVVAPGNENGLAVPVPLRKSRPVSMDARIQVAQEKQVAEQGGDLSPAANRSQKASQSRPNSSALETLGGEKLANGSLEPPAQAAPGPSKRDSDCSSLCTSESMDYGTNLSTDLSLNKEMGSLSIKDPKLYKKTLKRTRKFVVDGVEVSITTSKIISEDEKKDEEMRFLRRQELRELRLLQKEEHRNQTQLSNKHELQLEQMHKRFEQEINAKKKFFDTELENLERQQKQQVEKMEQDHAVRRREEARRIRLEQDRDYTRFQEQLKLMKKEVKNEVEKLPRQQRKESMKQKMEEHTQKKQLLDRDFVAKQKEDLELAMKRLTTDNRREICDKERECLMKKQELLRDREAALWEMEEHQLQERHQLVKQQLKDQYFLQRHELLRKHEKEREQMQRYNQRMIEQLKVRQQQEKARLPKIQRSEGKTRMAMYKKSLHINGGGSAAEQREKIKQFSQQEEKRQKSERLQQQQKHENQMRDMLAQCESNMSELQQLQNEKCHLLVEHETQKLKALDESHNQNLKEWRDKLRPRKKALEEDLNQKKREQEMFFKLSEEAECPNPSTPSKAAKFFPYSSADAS
Chain of RET (P07949 29-1114): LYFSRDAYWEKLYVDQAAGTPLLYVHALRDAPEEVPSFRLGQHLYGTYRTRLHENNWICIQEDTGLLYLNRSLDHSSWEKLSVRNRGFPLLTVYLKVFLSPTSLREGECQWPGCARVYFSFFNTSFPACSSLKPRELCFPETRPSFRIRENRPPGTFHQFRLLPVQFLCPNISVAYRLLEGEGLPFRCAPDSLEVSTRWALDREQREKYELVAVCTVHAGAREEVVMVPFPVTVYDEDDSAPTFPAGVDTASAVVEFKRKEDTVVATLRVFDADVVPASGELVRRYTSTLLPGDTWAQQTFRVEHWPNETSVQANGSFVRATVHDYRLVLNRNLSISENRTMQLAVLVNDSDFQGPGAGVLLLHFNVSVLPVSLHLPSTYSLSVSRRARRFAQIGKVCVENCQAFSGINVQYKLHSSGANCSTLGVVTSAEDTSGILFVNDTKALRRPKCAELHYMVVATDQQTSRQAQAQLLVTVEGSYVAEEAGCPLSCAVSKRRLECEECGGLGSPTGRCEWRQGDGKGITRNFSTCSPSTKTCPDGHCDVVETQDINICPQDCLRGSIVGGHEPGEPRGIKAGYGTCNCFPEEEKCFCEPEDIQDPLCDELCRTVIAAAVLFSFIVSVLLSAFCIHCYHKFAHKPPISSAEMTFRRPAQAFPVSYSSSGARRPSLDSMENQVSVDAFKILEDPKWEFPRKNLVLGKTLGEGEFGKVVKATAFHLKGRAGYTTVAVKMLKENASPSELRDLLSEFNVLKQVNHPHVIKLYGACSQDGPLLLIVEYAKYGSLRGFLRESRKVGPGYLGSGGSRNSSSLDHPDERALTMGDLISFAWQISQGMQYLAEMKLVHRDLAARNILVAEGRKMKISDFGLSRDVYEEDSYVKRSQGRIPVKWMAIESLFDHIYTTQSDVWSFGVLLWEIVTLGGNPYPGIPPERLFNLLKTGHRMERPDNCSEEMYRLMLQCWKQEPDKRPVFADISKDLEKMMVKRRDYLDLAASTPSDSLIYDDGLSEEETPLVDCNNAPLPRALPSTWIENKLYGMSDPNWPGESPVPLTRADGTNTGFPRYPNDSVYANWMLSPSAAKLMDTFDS

**Q.** How did the “Number of cells remaining compared to DMSO controls” value ([1]; BT-549, 1 μM, 72 hours) turn out when C[C@@H](Oc1cc(-n2cnc3ccc(NC(=O)NC(C)(C)C)cc32)sc1C(N)=O)c1ccccc1Cl [GSK346294A] was run?
**A.** The value was “decreased the number of cells remaining”.

**Q.** And the IC50 ([1]; Homo sapiens, BT-549, 72 h, read-out: IC-50, number of cells remaining)?
**A.** Its IC50 is 1 µM.

**Q.** What about the “Ki-67 positive cells (cell proliferation)” value [2] of the same compound?
**A.** Its value is “increased the total number of cells expressing the Ki-67 marker”.

**Q.** And the Transwell cell migration [3]?
**A.** Its Transwell cell migration is “most suppressive effects on cell migration”.

**Q.** What about the Transwell cell migration [4] of the same compound?
**A.** The Transwell cell migration was “most suppressive effects on cell migration”.

**Q.** And the “MMP9 mRNA expression” value [5]?
**A.** Its value is “downregulated MMP9 expression, but not significantly”.

**Q.** What about the “cFOS mRNA expression” value [5] of the same compound?
**A.** Its value is “suppressive effects in all three TNBC cell lines, although not significantly”.

**Q.** What about the “CDH1 mRNA expression” value [6] of the same compound?
**A.** The value was “significantly reduced CDH1 mRNA expression”.

**Q.** What about the “MMP9 mRNA expression” value [6] of the same compound?
**A.** Its value is “Neither GSK346294A nor GSK448459A affected MMP9 expression”.

**Q.** And the “SNAI1 mRNA expression” value [6]?
**A.** The value was “no significant effects on SNAI1 expression”.

**Q.** What about the “cFOS mRNA expression” value [6] of the same compound?
**A.** Its value is “suppressive effects in all three TNBC cell lines, although not significantly”.

**Q.** What about the “MMP9 mRNA expression” value [7] of the same compound?
**A.** Its value is “Neither GSK346294A nor GSK448459A affected MMP9 expression”.

**Q.** What about the “ZEB1 mRNA expression” value [7] of the same compound?
**A.** The value was “suppressed ZEB1 expression in TU-BcX-4IC cells albeit not significantly”.

**Q.** And the “cFOS mRNA expression” value [7]?
**A.** The value was “suppressive effects in all three TNBC cell lines, although not significantly”.

**Q.** What about the “cFOS mRNA expression” value [8] of the same compound?
**A.** Its value is “Neither GSK346294A nor GSK448459A suppressed cFOS mRNA expression”.

**Q.** What about the “CDH1 mRNA expression” value ([8]; compared to DMSO controls) of the same compound?
**A.** Its value is “increased CDH1 expression”.

**Q.** And the CDH1 protein expression [9]?
**A.** The CDH1 protein expression was “increased CDH1 protein”.

**Q.** And the MMP9 protein expression [9]?
**A.** The MMP9 protein expression was “suppressed the mesenchymal-associated proteins MMP9 and ZEB1”.

**Q.** And the ZEB1 protein expression [9]?
**A.** The ZEB1 protein expression was “suppressed the mesenchymal-associated proteins MMP9 and ZEB1”.

**Q.** What about the “CD24 mRNA expression” value [10] of the same compound?
**A.** Its value is “increased CD24 expression”.

**Q.** And the “CDH1 mRNA expression” value [10]?
**A.** The value was “increased epithelial markers CDH1 mRNA expression”.

**Q.** What about the “CDH1 mRNA expression” value [11] of the same compound?
**A.** The value was “increased epithelial markers CDH1 mRNA expression”.

**Q.** And the “MMP9 mRNA levels” value [12]?
**A.** The value was “did not reduce MMP9 levels”.

**Q.** And the “Reversal of mesenchymal phenotype on a transcript level” value [12]?
**A.** The value was “did not reverse the mesenchymal phenotype”.

**Q.** What about the “MMP9 mRNA levels” value [13] of the same compound?
**A.** The value was “did not reduce MMP9 levels”.

**Q.** And the “Reversal of mesenchymal phenotype on a transcript level” value [13]?
**A.** Its value is “did not reverse the mesenchymal phenotype”.

**Q.** And the “CSC populations in peripheral blood” value [14]?
**A.** Its value is “suppressed the CSC populations in the peripheral blood of mice implanted with TU-BcX-4IC tumors, although not significantly”.

**Q.** What about the “Mammosphere formation (sphere area)” value [15] of the same compound?
**A.** The value was “significantly suppressed mammosphere formation”.

**Q.** And the “Area and number of lung and liver metastases” value [16]?
**A.** The value was “consistently suppressed both overall area and number of metastases in all cell concentrations, although not significantly”.

**Q.** And the “Activity against LOK” value [17]?
**A.** Its value is “moderate activity”.

**Q.** And the “Binding activity to LOK” value [17]?
**A.** Its value is 36%.

**Q.** And the “Binding activity to NEK2” value [18]?
**A.** The value was 5%.

**Q.** What about the “Activity against RET” value [19] of the same compound?
**A.** The value was “moderate activity”.

**Q.** And the “Activity against BRSK2” value [20]?
**A.** Its value is “moderate activity”.

From article PMC8092417 (Anti-cancer drugs, 2020)
